Publication PMC11079110 (Heliyon, 2024)

Assays:
human KMO = human KMO (Homo sapiens, UniProt O15229); assay: Kinetics study; assay type: biochemical; settings: Lineweaver-Burk plots, 0–40 μM compound, 0–20 μM L-Kyn
Method in brief: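 Human KMO was exposed to graded test compound concentrations across a range of L-Kyn concentrations. Reaction velocities were plotted as double reciprocals (Lineweaver-Burk). Inhibition type was assigned from how the x- and y-intercepts, reflecting Km and Vmax, shifted with inhibitor. Each condition was run in triplicate, and the experiments were repeated three times.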

KMO = settings: read-out: IC50 (KMO inhibitor); cited from earlier work

Chain of human KMO (O15229 whole entry): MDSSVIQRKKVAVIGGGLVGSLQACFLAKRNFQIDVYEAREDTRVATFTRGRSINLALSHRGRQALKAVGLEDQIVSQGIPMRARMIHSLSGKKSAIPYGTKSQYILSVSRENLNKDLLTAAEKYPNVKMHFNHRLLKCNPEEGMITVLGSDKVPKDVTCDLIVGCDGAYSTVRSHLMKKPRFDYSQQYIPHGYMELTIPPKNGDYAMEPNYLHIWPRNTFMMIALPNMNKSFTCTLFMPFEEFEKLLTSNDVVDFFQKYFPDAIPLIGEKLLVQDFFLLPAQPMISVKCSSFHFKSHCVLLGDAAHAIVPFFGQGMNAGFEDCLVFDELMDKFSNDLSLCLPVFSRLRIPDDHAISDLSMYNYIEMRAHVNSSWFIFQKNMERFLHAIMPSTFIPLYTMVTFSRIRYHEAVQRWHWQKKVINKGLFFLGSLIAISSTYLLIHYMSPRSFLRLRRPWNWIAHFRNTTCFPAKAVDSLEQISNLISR

| Inhibition type (human KMO) | Inhibition type (human KMO; listed as apigenin) | Inhibition type (human KMO; listed as genkwanin) | SMILES | IC50 (KMO) [nM] |
| --- | --- | --- | --- | --- |
| non-competitive inhibition | non-competitive inhibitors | – | O=c1cc(-c2ccc(O)cc2)oc2cc(O)cc(O)c12 [Apigenin] | – |
| – | – | – | Cc1ccc([C@@H](C)Oc2cc3onc(CCC(=O)O)c3cc2Cl)nn1 [GSK 366] | 2.3 |
| non-competitive inhibition | – | non-competitive inhibitors | COc1cc(O)c2c(=O)cc(-c3ccc(O)cc3)oc2c1 [Genkwanin] | – |
| – | – | – | O=C(O)[C@H]1C[C@@H]1C(=O)c1ccc(Cl)c(Cl)c1 [UPF-648] | 20 |
